The values that follow come from the M2OR odorant receptor database.

Structures are written as SMILES. Substitutions are numbered along the chain they refer to.

Holding throughout (details): stereoisomer not certain
Test [1] deals with T1, OR2T6 C23G.
T1 sequence (whole entry): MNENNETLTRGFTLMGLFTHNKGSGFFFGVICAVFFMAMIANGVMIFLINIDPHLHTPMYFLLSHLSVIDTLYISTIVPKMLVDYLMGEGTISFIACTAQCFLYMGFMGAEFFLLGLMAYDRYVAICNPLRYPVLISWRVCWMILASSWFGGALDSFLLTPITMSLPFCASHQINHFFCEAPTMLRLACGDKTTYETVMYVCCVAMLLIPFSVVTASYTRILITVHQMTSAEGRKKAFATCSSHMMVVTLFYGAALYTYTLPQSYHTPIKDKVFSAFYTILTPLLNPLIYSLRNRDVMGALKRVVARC
The essentials:
(§1)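 Values were gathered from published papers (main text and supplementary material), with extra details requested from the original authors when needed, and checked for typos and inconsistencies. Each receptor–molecule pair is called responsive (active) if the original authors judged the measured signal statistically different from baseline, and non-responsive (inactive) otherwise. Assay methods varied by source, often transient mammalian cell-line luciferase assays. Recorded details include cell line, G-protein, co-transfected protein and tags.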

Test [2] has as its system T2, OR2T7.
T2 sequence (whole entry): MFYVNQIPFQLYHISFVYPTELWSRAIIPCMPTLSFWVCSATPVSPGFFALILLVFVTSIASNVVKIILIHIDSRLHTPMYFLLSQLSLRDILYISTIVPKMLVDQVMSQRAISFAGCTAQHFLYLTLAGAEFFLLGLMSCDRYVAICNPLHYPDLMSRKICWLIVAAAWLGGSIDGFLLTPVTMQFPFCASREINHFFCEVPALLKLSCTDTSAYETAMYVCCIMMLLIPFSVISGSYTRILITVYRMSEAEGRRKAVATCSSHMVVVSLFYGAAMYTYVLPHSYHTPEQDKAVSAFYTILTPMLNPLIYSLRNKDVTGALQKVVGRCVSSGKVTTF
The essentials: as §1

Test [3] concerns the target T3, OR2T8 (Homo sapiens) (UniProt A6NH00).
T3 sequence (whole entry): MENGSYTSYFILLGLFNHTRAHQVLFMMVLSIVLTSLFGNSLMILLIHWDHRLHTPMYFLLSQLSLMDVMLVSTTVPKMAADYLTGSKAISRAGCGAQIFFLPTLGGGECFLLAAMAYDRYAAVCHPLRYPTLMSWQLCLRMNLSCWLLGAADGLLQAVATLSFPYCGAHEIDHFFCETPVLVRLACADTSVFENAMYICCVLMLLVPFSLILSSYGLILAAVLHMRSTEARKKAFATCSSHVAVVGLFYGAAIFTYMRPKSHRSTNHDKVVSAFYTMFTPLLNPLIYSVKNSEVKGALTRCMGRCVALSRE
The essentials: as §1

The target in test [4] is T4, OR2V1 (Homo sapiens) (UniProt Q8NHB1).
T4 sequence (whole entry): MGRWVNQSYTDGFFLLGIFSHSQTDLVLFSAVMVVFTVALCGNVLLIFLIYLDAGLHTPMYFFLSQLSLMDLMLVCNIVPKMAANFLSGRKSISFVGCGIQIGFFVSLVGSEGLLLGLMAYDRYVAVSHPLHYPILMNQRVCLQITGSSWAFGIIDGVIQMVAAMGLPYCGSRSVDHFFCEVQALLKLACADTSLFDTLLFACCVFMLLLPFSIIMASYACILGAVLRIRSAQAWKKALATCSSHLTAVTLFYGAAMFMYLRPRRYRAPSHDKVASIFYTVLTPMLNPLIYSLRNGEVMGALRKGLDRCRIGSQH
The essentials: as §1

Test [5] addresses T5, OR2V2 (Homo sapiens) (UniProt Q96R30).
T5 sequence (whole entry): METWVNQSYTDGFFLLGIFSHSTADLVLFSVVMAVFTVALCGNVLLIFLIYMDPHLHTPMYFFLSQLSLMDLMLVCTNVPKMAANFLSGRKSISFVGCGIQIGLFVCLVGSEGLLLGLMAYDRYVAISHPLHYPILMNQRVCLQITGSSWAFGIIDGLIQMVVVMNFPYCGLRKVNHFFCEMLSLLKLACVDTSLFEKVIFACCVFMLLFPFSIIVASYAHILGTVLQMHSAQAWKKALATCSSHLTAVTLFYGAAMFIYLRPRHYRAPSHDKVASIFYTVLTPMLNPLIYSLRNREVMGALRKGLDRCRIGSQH
The essentials:
as §1

Test [6] has as its target T6, OR2W1 (Homo sapiens) (UniProt Q9Y3N9).
T6 sequence (whole entry): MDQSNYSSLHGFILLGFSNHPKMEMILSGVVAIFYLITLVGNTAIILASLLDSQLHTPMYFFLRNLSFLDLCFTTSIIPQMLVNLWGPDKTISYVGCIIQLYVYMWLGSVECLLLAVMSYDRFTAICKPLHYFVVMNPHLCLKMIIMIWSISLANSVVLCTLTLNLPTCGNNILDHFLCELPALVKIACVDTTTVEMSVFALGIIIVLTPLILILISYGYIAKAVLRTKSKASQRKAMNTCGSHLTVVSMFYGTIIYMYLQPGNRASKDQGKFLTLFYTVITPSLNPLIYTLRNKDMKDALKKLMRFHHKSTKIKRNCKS
The essentials:
as §1

For test [7], the system named is T7, OR2W1 G96V.
T7 sequence (whole entry): T6 sequence (whole entry) with G96V
The essentials: as §1

Test [8] deals with T8, OR2W3 (Homo sapiens) (UniProt Q7Z3T1).
T8 sequence (whole entry): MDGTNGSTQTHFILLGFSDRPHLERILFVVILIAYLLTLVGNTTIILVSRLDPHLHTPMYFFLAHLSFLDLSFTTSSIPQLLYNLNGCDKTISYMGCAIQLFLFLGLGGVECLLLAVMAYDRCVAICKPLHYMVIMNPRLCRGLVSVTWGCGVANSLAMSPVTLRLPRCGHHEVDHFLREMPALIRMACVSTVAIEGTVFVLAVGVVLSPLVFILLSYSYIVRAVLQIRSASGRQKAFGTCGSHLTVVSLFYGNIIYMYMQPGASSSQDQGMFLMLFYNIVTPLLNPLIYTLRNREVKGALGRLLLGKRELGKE
The essentials:
as §1

Test [9] has as its target T9, OR2W5P (Homo sapiens) (UniProt A6NFC9).
T9 sequence (whole entry): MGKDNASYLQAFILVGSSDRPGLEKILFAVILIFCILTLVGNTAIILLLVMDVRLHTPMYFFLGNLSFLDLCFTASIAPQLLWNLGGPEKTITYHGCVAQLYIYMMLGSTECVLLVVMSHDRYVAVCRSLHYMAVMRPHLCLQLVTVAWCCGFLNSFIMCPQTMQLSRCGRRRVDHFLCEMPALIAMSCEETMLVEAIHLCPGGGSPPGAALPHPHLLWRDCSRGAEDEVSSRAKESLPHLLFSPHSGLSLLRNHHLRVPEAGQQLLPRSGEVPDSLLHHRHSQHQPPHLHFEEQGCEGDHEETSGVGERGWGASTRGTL
The essentials:
as §1

For test [10], the target named is T10, OR2Y1 (Homo sapiens) (UniProt Q8NGV0).
T10 sequence (whole entry): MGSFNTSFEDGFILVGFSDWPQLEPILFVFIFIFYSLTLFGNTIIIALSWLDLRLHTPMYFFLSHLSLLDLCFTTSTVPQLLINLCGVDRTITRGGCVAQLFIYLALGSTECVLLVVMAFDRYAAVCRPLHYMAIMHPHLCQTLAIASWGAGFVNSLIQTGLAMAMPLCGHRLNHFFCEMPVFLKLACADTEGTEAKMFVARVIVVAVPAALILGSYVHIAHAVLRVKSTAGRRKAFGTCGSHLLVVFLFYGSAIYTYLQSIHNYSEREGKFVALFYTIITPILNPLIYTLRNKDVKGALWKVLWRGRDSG
The essentials:
as §1

The subject of test [11] is T11, OR2Y1.
T11 sequence (whole entry): T10 sequence (whole entry) with V200L
The essentials: as §1

Test [12] concerns the target T12, OR2Z1 (Homo sapiens) (UniProt Q8NG97).
T12 sequence (whole entry): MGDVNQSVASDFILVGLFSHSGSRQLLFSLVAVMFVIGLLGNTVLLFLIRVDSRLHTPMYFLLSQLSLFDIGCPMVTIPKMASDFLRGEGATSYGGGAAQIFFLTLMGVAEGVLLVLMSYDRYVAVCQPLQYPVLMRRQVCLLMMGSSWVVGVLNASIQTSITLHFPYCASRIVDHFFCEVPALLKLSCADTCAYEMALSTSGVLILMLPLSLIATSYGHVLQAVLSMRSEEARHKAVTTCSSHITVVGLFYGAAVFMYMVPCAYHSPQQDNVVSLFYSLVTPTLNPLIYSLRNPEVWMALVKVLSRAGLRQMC
The essentials: as §1

In test [13] the target is T13, OR3A1 (Homo sapiens) (UniProt P47881).
T13 sequence (whole entry): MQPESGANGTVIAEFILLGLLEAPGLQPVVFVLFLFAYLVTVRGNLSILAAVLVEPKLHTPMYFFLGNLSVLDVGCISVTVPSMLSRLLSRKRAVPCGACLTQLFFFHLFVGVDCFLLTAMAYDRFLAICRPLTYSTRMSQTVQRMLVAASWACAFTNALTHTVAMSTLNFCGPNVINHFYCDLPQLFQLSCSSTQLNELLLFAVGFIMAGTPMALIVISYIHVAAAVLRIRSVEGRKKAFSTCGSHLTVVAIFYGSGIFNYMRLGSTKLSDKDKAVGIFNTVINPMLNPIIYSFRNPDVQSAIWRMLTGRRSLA
The essentials:
as §1

In test [14] the test system is T14, OR3A1.
T14 sequence (whole entry): T13 sequence (whole entry) with R125Q
The essentials: as §1

The target in test [15] is T15, OR3A2 (Homo sapiens) (UniProt P47893).
T15 sequence (whole entry): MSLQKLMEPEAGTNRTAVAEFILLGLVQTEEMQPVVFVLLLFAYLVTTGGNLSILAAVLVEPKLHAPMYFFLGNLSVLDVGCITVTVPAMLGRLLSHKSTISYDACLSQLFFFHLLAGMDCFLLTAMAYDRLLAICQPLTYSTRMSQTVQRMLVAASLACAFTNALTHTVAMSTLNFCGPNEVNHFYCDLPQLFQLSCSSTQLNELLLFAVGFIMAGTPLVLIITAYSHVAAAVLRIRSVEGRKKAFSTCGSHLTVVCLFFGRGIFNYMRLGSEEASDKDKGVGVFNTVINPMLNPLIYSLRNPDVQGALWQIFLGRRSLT
The essentials: as §1

Test [16] has as its system T16, OR3A2 R317K.
T16 sequence (whole entry): T15 sequence (whole entry) with R317K
The essentials:
as §1

Test [17] deals with T17, OR3A3 (Homo sapiens) (UniProt P47888).
T17 sequence (whole entry): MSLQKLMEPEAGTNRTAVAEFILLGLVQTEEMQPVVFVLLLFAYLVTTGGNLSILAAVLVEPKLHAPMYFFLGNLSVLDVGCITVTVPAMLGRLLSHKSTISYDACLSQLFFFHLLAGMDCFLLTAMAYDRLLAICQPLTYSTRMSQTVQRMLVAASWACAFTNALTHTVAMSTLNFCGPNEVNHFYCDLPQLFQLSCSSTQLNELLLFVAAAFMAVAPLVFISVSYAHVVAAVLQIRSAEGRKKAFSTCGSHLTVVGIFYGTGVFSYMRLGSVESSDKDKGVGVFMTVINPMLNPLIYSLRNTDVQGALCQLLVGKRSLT
The essentials:
as §1

In the case of `CC1=NC(C)C(C)S1` (stereo not given), the “odorant receptor agonist call” value in test [1], in [2], in [3], in [4], in [5] and in test [6] was “inactive” each time. For the same molecule, the “odorant receptor agonist call” value in [7], in [8], in [9], in test [10], in test [11] and in [12] was “inactive” in each case. In addition, the “odorant receptor agonist call” value in test [13], in [14], in test [15], in test [16] and in test [17] was “inactive” in each case.
In the case of `COC1=C(C)OC(C)C1=O` (stereo not given), in test [6], the “odorant receptor agonist call” value was “inactive”.
Same read-out and setting: to `COc1cccc(OC)c1O` belongs “inactive”.
In the case of `CC12CCC(CC1=O)C2(C)C` (stereo not given), the “odorant receptor agonist call” value in test [6] was “inactive”.
Same read-out and setting: to `CCCC(O)CC(=O)OCC` (stereo not given) belongs “inactive”; to `CCCCC(=O)CC`, “active”.
The same measure, in the same setting: to `Cc1occc1S` belongs “inactive”.
Take `CSCCCO`: the “odorant receptor agonist call” value in test [6] was “inactive”.
Turning to `CC1=C(O)C(=O)OC1C` (stereo not given), the “odorant receptor agonist call” value in test [1], in test [2], in test [3], in [4], in test [5] and in test [6] was “inactive” each time. The “odorant receptor agonist call” value in test [7], in test [8], in test [9], in test [10], in [11] and in [12] was “inactive” in each case. For the same molecule, the “odorant receptor agonist call” value in [13], in test [14], in test [15], in [16] and in [17] was “inactive” throughout.
For `CCCCCC=O`, in test [6], the “odorant receptor agonist call” value is “inactive”.
Still for that read-out and setting: to `Cc1occc(=O)c1O` belongs “inactive”.
For `CC1=C(O)C(=O)C(C)O1` (stereo not given), the “odorant receptor agonist call” value in [1], in [2], in test [3], in [4], in test [5] and in test [6] was “inactive” each time. Also, the “odorant receptor agonist call” value in [7], in test [8], in test [9], in [10], in [11] and in test [12] was “inactive” each time. The “odorant receptor agonist call” value in [13], in test [14], in test [15], in test [16] and in [17] was “inactive” in each case.
